What is called MIC50 is the lowest concentration that inhibits either 50% of growth or 50% of the strains tested, depending on the study. For orientation: MIC90 means an inhibitory concentration at the 90% level, which refers to growth in some studies and to a panel of isolates in others. Low readings indicate higher susceptibility, high ones lower susceptibility. A word on the pIC50: it is the IC50 on a negative log10 scale, so that one unit is a factor of ten. A lower pIC50 goes with a high IC50.

Structures are written as SMILES. pIC50: −log10 of the molar value. Converted amounts (≈) assume the structure as drawn. A value given as a limit tells only on which side of the number the result lay.

Results on 29 compounds are retold here after ChEMBL document CHEMBL1240506, “Identification and development of novel inhibitors of Toxoplasma gondii enoyl reductase” (J Med Chem, 2010).

The subject of one series is Toxoplasma gondii. Briefly: Antiparasitic activity against Toxoplasma gondii infected in HFF after 24 hrs by [3H]uracil incorporation assay. The class given is functional. Put shortly: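 Human foreskin fibroblasts were infected with T. gondii tachyzoites and given 1 h to invade before inhibitors were added. Cultures ran 3 days, then 3H-uracil was added for a further day. Parasite growth was read as uracil incorporation by liquid scintillation counting. MIC50 and MIC90 are the concentrations giving 50% and 90% growth inhibition. There were 6 replicate samples per group.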

The target of series [1] is T1, Enoyl-acyl carrier reductase (Toxoplasma gondii, UniProt Q6UCJ9).
T1 sequence (Q6UCJ9 whole entry): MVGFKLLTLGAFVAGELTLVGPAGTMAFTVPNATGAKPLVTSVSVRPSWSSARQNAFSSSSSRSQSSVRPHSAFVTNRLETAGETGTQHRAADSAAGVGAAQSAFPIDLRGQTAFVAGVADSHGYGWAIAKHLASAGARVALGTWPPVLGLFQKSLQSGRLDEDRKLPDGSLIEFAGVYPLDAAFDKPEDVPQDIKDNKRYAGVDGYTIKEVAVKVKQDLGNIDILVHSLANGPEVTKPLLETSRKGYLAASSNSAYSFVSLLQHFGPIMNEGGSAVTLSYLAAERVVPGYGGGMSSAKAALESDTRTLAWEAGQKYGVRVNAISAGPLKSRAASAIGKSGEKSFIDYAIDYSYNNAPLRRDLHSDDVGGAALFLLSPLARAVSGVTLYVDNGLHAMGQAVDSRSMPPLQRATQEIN
Briefly: Inhibition of Toxoplasma gondii enoyl reductase. Put shortly:
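Recombinant TgENR (20 nM) was assayed in 100 mM Na/K phosphate pH 7.5, 150 mM NaCl and 100 μM NADH. Compounds were added in DMSO (2% final), and reactions were started at 25°C with 100 μM crotonyl-CoA. NADH consumption was followed at 340 nm.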

In series [2] the test system is HFF. In words: Toxicity to HFF at highest concentration. The class given is cell-based. Conditions: human. In a few lines: (§1)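 Host-cell toxicity was tested on non-confluent fibroblast monolayers by 3H-thymidine incorporation, alongside visual inspection of monolayer integrity. Testing ran simultaneously with the parasite inhibition assay, and the highest concentration tested was scored.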

The subject of series [3] is HFF. Briefly: Toxicity to HFF. The class given is cell-based. As to conditions: human. Put shortly:
as §1

Compound `Oc1cc(Cl)ccc1Oc1cccnc1` had an MIC50 against Toxoplasma gondii of over 6 µM. In the series on Toxoplasma gondii, this compound showed an MIC90 of over 6 µM. Moreover, the pIC50 in series [1] was 5.55. Moreover, the figures for the Activity result with HFF [2] and in the series on HFF [3] were “Non-toxic” and over 6 µM, respectively.

Take `CCCc1ccc(Oc2ccc([N+](=O)[O-])cc2[N+](=O)[O-])c(O)c1`: in the series on Toxoplasma gondii, the MIC50 was 2 µM (≈ 0.637 µg/mL) and the MIC90 amounted to 6 µM (≈ 1.91 µg/mL). In series [1], this compound showed a pIC50 of over 7.70. The Activity entry with HFF [2] is “Non-toxic”. Further, the Activity in the series with HFF [3] was under 1.5 µM.

In the series on Toxoplasma gondii, `C/C=C/C=C/C(=O)Nc1ccc(Oc2ccc(Cl)cc2Cl)c(O)c1` gave an MIC50 of 14 µM (≈ 5.1 µg/mL) and an MIC90 of 22 µM (≈ 8.01 µg/mL). The compound further showed a pIC50 in series [1] of 5.70. In the series with HFF [2], the Activity entry is “Non-toxic”.

In the series with Toxoplasma gondii, `CCCc1cc(O)c(Oc2ccc(C(N)=O)cc2)c(O)c1` yielded an MIC50 of 20 µM (≈ 5.75 µg/mL) and an MIC90 of over 24 µM. Moreover, the pIC50 in series [1] was 6.55. Besides, the Activity result with HFF [2] is recorded as “Non-toxic”.

In the series with Toxoplasma gondii, `CCCc1cc(O)c(Oc2ccc(C#N)cc2Cl)c(O)c1` returned an MIC50 of 15 µM (≈ 4.56 µg/mL) and an MIC90 of 22 µM (≈ 6.68 µg/mL). Moreover, in series [1], the pIC50 was over 7.70. Besides, in the series on HFF [2], the Activity entry was “Non-toxic”.

`CCCc1ccc(Oc2cccc(Cl)c2)c(O)c1` registered an MIC50 with Toxoplasma gondii of over 6 µM. Moreover, the MIC90 against Toxoplasma gondii was over 6 µM. Further, the Activity result was “Non-toxic” with HFF [2] and over 6 µM with HFF [3].

In the series with Toxoplasma gondii, `Oc1cc(Cl)ccc1Oc1ccccc1` showed an MIC50 of 5 µM (≈ 1.1 µg/mL). In the series on Toxoplasma gondii, this compound returned an MIC90 of over 6 µM. Besides, the Activity result is “Non-toxic” in the series with HFF [2] and over 6 µM with HFF [3].

In the series on Toxoplasma gondii, `CC(=O)Nc1ccc(/C=C/C(=O)N(C)Cc2cc3ccccc3n2C)cn1` showed an MIC50 of over 6 µM and an MIC90 of over 6 µM. Besides, the Activity result in the series with HFF [2] is recorded as “Non-toxic”. The compound further showed an Activity in the series with HFF [3] of over 6 µM.

In the case of `O=c1cc(OCc2ccccc2)ccn1Cc1ccc([N+](=O)[O-])cc1Cl`, in the series with Toxoplasma gondii, the MIC50 amounted to 3 µM (≈ 1.11 µg/mL) and the MIC90 was found to be 15 µM (≈ 5.56 µg/mL). For the same compound, in series [1], the pIC50 is under 4.70. The Activity result in the series on HFF [2] was “Non-toxic”.

In the series on Toxoplasma gondii, `Oc1ccc(Oc2ccc(Cl)cc2O)cc1` gave an MIC50 of over 6 µM and an MIC90 of over 6 µM. Moreover, the Activity entry with HFF [2] is recorded as “Non-toxic”. The compound further registered an Activity in the series on HFF [3] of over 6 µM.

In the series with Toxoplasma gondii, `C/C=C/C=C/C(=O)Nc1ccc(Oc2ccc(Cl)cc2O)cc1` registered an MIC50 of 6 µM (≈ 1.98 µg/mL) and an MIC90 of over 6 µM. Moreover, the pIC50 in series [1] is under 5.70. Further, the Activity in the series on HFF [3] turned out to be 6 µM.

In the series with Toxoplasma gondii, `CC(C)(C)C(=O)Oc1cc(Cl)ccc1Oc1ccc(Cl)cc1Cl` yielded an MIC50 of 4 µM (≈ 1.49 µg/mL) and an MIC90 of 6 µM (≈ 2.24 µg/mL). This compound also had a pIC50 in series [1] of 5.52. Also, the Activity entry in the series with HFF [2] is recorded as “Non-toxic”. The compound further returned an Activity with HFF [3] of over 6 µM.

Turning to `Oc1cc(Cl)ccc1Oc1cnccn1`, in the series with Toxoplasma gondii, the MIC50 is over 6 µM and the MIC90 is over 6 µM. Moreover, the Activity entry with HFF [2] is on record as “Non-toxic”. In the series on HFF [3], the Activity was over 6 µM.

In the series with Toxoplasma gondii, `Nc1ncccc1C(=O)Nc1cc(Cl)ccc1Oc1ccccc1` gave an MIC50 of 17 µM (≈ 5.78 µg/mL) and an MIC90 of 24 µM (≈ 8.15 µg/mL). The same compound showed a pIC50 in series [1] of under 4.70. Besides, the Activity result in the series on HFF [2] is recorded as “Non-toxic”.

For the compound `Nc1cc(Cl)ccc1Oc1ccccc1`, in the series with Toxoplasma gondii, the MIC50 worked out at 6 µM (≈ 1.32 µg/mL) and the MIC90 was over 6 µM. Moreover, the pIC50 in series [1] is under 4.70. In the series with HFF [2], the Activity result is “Non-toxic”.

As for `CCCc1ccc(Oc2ccc(N)cc2)c(O)c1`, the MIC50 in the series with Toxoplasma gondii is 6 µM (≈ 1.46 µg/mL). Besides, the MIC90 against Toxoplasma gondii is over 6 µM. In series [1], this compound had a pIC50 of over 7.70. Besides, the values for the Activity result in the series on HFF [2] and in the series with HFF [3] were “Non-toxic” and 3 µM, respectively.

For `O=[N+]([O-])c1ccccc1Oc1ccc(Cl)cc1O`, in the series on Toxoplasma gondii, the MIC50 worked out at 14 µM (≈ 3.72 µg/mL) and the MIC90 came out at 23 µM (≈ 6.11 µg/mL). Also, the pIC50 in series [1] is 6.54. Moreover, in the series on HFF [2], the Activity entry was “Non-toxic”.

In the series with Toxoplasma gondii, `N#Cc1ccc(Cn2ccc(OCc3ccccc3)cc2=O)c(Cl)c1` came in with an MIC50 of 18 µM (≈ 6.31 µg/mL) and an MIC90 of 23 µM (≈ 8.07 µg/mL). Moreover, the pIC50 in series [1] is under 4.70. In addition, in the series on HFF [2], the Activity result was “Non-toxic”.

Consider `CCCc1cc(O)c(Oc2ccc(C#N)cc2)c(O)c1`, for which, in the series with Toxoplasma gondii, the MIC50 is over 6 µM and the MIC90 was over 6 µM. For the same compound, in the series on HFF [2], the Activity entry is “Non-toxic”. The compound further displayed an Activity in the series with HFF [3] of 3 µM.

In the series on Toxoplasma gondii, `COc1ccc(COc2ccn(Cc3ccccc3Cl)c(=O)c2)cc1` registered an MIC50 of 17 µM (≈ 6.05 µg/mL) and an MIC90 of 23 µM (≈ 8.18 µg/mL). The pIC50 in series [1] was under 4.70. For the same compound, the Activity result with HFF [2] was “Non-toxic”.

`CCCc1ccc(Oc2ccc([N+](=O)[O-])cc2Cl)c(O)c1` had an MIC50 in the series with Toxoplasma gondii of 4 µM (≈ 1.23 µg/mL). In addition, the MIC90 in the series with Toxoplasma gondii was found to be 6 µM (≈ 1.85 µg/mL). In series [1], this compound showed a pIC50 of over 7.70. Moreover, the Activity result in the series on HFF [2] is “Non-toxic”; in the series with HFF [3], 1.5 µM.

For the compound `O=[N+]([O-])c1ccc(Oc2ccc(Cl)cc2O)cc1`, in the series on Toxoplasma gondii, the MIC50 stood at 17 µM (≈ 4.52 µg/mL) and the MIC90 worked out at 23 µM (≈ 6.11 µg/mL). The pIC50 in series [1] was 7.35. Besides, the Activity entry in the series with HFF [2] is on record as “Non-toxic”.

In the series with Toxoplasma gondii, `CCCc1ccc(Oc2cccc(B(O)O)c2)c(O)c1` had an MIC50 of 5 µM (≈ 1.36 µg/mL) and an MIC90 of 6 µM (≈ 1.63 µg/mL). In addition, the pIC50 in series [1] was 6.76. Moreover, in the series on HFF [2], the Activity result is “Non-toxic”. In addition, in the series on HFF [3], the Activity was over 6 µM.

In the series on Toxoplasma gondii, `CCCc1ccc(Oc2ccc([N+](=O)[O-])cc2)c(O)c1` yielded an MIC50 of 6 µM (≈ 1.64 µg/mL) and an MIC90 of over 6 µM. In series [1], this compound showed a pIC50 of over 7.70. In addition, the Activity entry in the series on HFF [2] is listed as “Non-toxic”. This compound displayed an Activity with HFF [3] of over 6 µM.

In the case of `CCCc1ccc(Oc2cccc([N+](=O)[O-])c2)c(O)c1`, in the series on Toxoplasma gondii, the MIC50 is over 6 µM and the MIC90 is over 6 µM. The Activity result in the series on HFF [2] is “Non-toxic”. The compound further showed an Activity in the series on HFF [3] of 6 µM.

In the series on Toxoplasma gondii, `O=c1cc(OCCCn2c3ccccc3c3ccccc32)ccn1Cc1ccccc1Cl` had an MIC50 of 2 µM (≈ 0.886 µg/mL) and an MIC90 of 14 µM (≈ 6.2 µg/mL). Also, the pIC50 in series [1] is under 5.70. In addition, in the series with HFF [2], the Activity result is “Non-toxic”.

Take `O=c1cc(OCc2ccccc2)ccn1Cc1ccccc1Cl`: in the series with Toxoplasma gondii, the MIC50 amounted to 7 µM (≈ 2.28 µg/mL) and the MIC90 is 15 µM (≈ 4.89 µg/mL). Also, the pIC50 in series [1] is under 4.70. Further, the Activity result with HFF [2] is reported as “Non-toxic”.

Regarding `CCCc1cc(O)c(Oc2ccc(C#N)cc2Cl)c(OC)c1`, in the series on Toxoplasma gondii, the MIC50 was over 6 µM and the MIC90 was over 6 µM. The Activity entry in the series on HFF [2] is reported as “Non-toxic”. The same compound yielded an Activity with HFF [3] of over 6 µM.

`Nc1ccc(Nc2ccccc2)c(N)c1` yielded an MIC50 in the series on Toxoplasma gondii of over 6 µM. The same compound registered an MIC90 in the series on Toxoplasma gondii of over 6 µM. Moreover, the results for the Activity result in the series with HFF [2] and with HFF [3] were “Non-toxic” and under 1.5 µM, respectively.
